Experimental data: ChEMBL document CHEMBL4261658, “4-Hydroxy-3-nitro-5-ureido-benzenesulfonamides Selectively Target the Tumor-Associated Carbonic Anhydrase Isoforms IX and XII Showing Hypoxia-Enhanced Antiproliferative Profiles” (J Med Chem, 2018)

Experiments:
[1] = target: Carbonic anhydrase 1 (Homo sapiens, UniProt P00915); assay: Inhibition of recombinant human cytosolic carbonic anhydrase 1 preincubated for 15 mins by stopped flow CO2 hydration assay
[2] = target: Carbonic anhydrase 9 (Homo sapiens, UniProt Q16790); assay: Inhibition of carbonic anhydrase 9 (unknown origin) preincubated for 15 mins by stopped flow CO2 hydration assay
[3] = target: Carbonic anhydrase 12 (Homo sapiens, UniProt O43570)
Chain of Carbonic anhydrase 12 (O43570 whole entry): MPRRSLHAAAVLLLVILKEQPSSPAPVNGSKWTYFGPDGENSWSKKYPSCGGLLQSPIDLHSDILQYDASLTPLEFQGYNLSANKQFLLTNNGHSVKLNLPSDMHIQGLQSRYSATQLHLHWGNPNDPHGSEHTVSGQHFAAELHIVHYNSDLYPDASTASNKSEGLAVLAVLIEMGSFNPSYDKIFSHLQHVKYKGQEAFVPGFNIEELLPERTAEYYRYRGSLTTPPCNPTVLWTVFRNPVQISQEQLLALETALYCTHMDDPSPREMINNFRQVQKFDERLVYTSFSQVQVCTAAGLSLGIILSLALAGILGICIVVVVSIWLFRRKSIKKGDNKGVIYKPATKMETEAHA

[4] = tested on: HT-29; assay: Cytotoxicity against human HT-29 cells assessed as cell viability at 100 uM after 48 hrs under hypoxic conditions by MTT assay (reference value: 100%); assay type: functional; settings: Homo sapiens, HT-29, 48 h; read-out: Activity
Outline: (§1)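 Cells cultured in high-glucose DMEM with 20% FBS at 37 °C and 5% CO2, seeded at 1x10^4/well, then dosed 24 h later (0–200 μM) for 48 h. Hypoxia: 1% O2, 5% CO2, balance N2 in a hypoxic workstation; normoxia: 20% O2 in air, 5% CO2. MTT (1 mg/ml) for 30 min at 37 °C, formazan dissolved in DMSO, A550. Untreated control set to 100%; quadruplicates, ≥3 cell batches, mean ± S.E.M.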

[5] = tested on: PC-3; assay: Cytotoxicity against human PC3 cells assessed as cell viability at 100 uM after 48 hrs under hypoxic conditions by MTT assay (reference value: 100%); assay type: functional; settings: PC-3, 48 h, read-out: Activity; outline: as §1
[6] = tested on: MDA-MB-231; assay: Cytotoxicity against human MDA-MB-231 cells assessed as cell viability at 100 uM after 48 hrs under normoxic conditions by MTT assay (reference value: 100%); assay type: functional; settings: MDA-MB-231, 48 h, read-out: Activity; outline: as §1
[7] = tested on: PC-3; assay: Cytotoxicity against human PC3 cells assessed as cell viability at 200 uM after 48 hrs under hypoxic conditions by MTT assay (reference value: 100%); assay type: functional; settings: PC-3, 48 h, read-out: Activity; outline: as §1
[8] = organism: Homo sapiens; assay: Selectivity ratio of Ki for carbonic anhydrase 2 (unknown origin) to Ki for carbonic anhydrase 9 (unknown origin)
[9] = tested on: PC-3; assay: Cytotoxicity against human PC3 cells assessed as cell viability at 30 uM after 48 hrs under hypoxic conditions by MTT assay (reference value: 100%); assay type: functional; settings: PC-3, 48 h, read-out: Activity; outline: as §1
[10] = tested on: HT-29; assay: Cytotoxicity against human HT-29 cells assessed as cell viability at 30 uM after 48 hrs under hypoxic conditions by MTT assay (reference value: 100%); assay type: functional; settings: Homo sapiens, HT-29, 48 h; read-out: Activity; outline: as §1
[11] = tested on: HT-29; assay: Cytotoxicity against human HT-29 cells assessed as cell viability at 100 uM after 48 hrs under normoxic conditions by MTT assay (reference value: 100%); assay type: functional; settings: Homo sapiens, HT-29, 48 h; read-out: Activity; outline: as §1
[12] = tested on: HT-29; assay: Cytotoxicity against human HT-29 cells assessed as cell viability at 30 uM after 48 hrs under normoxic conditions by MTT assay (reference value: 100%); assay type: functional; settings: Homo sapiens, HT-29, 48 h; read-out: Activity; outline: as §1
[13] = tested on: PC-3; assay: Cytotoxicity against human PC3 cells assessed as cell viability at 100 uM after 48 hrs under normoxic conditions by MTT assay (reference value: 100%); assay type: functional; settings: PC-3, 48 h, read-out: Activity; outline: as §1
[14] = tested on: MDA-MB-231; assay: Cytotoxicity against human MDA-MB-231 cells assessed as reduction in cell viability after 48 hrs under hypoxic conditions by MTT assay; assay type: functional, cell-based; settings: for IC50: MDA-MB-231, 48 h; outline: as §1
[15] = tested on: PC-3; assay: Cytotoxicity against human PC3 cells assessed as reduction in cell viability after 48 hrs under hypoxic conditions by MTT assay; assay type: functional, cell-based; settings: for IC50: PC-3, 48 h; outline: as §1
[16] = tested on: PC-3; assay: Cytotoxicity against human PC3 cells assessed as cell viability at 30 uM after 48 hrs under normoxic conditions by MTT assay (reference value: 100%); assay type: functional; settings: PC-3, 48 h, read-out: Activity; outline: as §1
[17] = tested on: MDA-MB-231; assay: Cytotoxicity against human MDA-MB-231 cells assessed as cell viability at 100 uM after 48 hrs under hypoxic conditions by MTT assay (reference value: 100%); assay type: functional; settings: MDA-MB-231, 48 h, read-out: Activity; outline: as §1
[18] = tested on: MDA-MB-231; assay: Cytotoxicity against human MDA-MB-231 cells assessed as cell viability at 30 uM after 48 hrs under hypoxic conditions by MTT assay (reference value: 100%); assay type: functional; settings: MDA-MB-231, 48 h, read-out: Activity; outline: as §1
[19] = tested on: HT-29; assay: Cytotoxicity against human HT-29 cells assessed as reduction in cell viability after 48 hrs under hypoxic conditions by MTT assay; assay type: functional, cell-based; settings: for IC50: HT-29, 48 h; outline: as §1
[20] = tested on: MDA-MB-231; assay: Cytotoxicity against human MDA-MB-231 cells assessed as cell viability at 200 uM after 48 hrs under hypoxic conditions by MTT assay (reference value: 100%); assay type: functional; settings: MDA-MB-231, 48 h, read-out: Activity; outline: as §1
[21] = tested on: MDA-MB-231; assay: Cytotoxicity against human MDA-MB-231 cells assessed as reduction in cell viability after 48 hrs under normoxic conditions by MTT assay; assay type: functional, cell-based; settings: for IC50: MDA-MB-231, 48 h; outline: as §1
[22] = tested on: MDA-MB-231; assay: Potency index, ratio of cytotoxicity against human MDA-MB-231 cells assessed as reduction in cell viability at 100 uM after 48 hrs under hypoxic conditions by MTT assay to cytotoxicity against human MDA-MB-231 cells assessed as reduction in cell viability at 100 uM after 48 hrs under normoxic conditions by MTT assay; assay type: functional
[23] = tested on: MDA-MB-231; assay: Cytotoxicity against human MDA-MB-231 cells assessed as cell viability at 200 uM after 48 hrs under normoxic conditions by MTT assay (reference value: 100%); assay type: functional; settings: MDA-MB-231, 48 h, read-out: Activity; outline: as §1
[24] = tested on: HT-29; assay: Cytotoxicity against human HT-29 cells assessed as cell viability at 300 uM after 48 hrs under hypoxic conditions by MTT assay (reference value: 100%); assay type: functional; settings: HT-29, 48 h, read-out: Activity
[25] = tested on: HT-29; assay: Cytotoxicity against human HT-29 cells assessed as reduction in cell viability after 48 hrs under normoxic conditions by MTT assay; assay type: functional, cell-based; settings: for IC50: HT-29, 48 h; outline: as §1
[26] = tested on: PC-3; assay: Cytotoxicity against human PC3 cells assessed as cell viability at 200 uM after 48 hrs under normoxic conditions by MTT assay (reference value: 100%); assay type: functional; settings: PC-3, 48 h, read-out: Activity; outline: as §1
[27] = tested on: MDA-MB-231; assay: Cytotoxicity against human MDA-MB-231 cells assessed as cell viability at 30 uM after 48 hrs under normoxic conditions by MTT assay (reference value: 100%); assay type: functional; settings: MDA-MB-231, 48 h, read-out: Activity; outline: as §1
[28] = tested on: PC-3; assay: Cytotoxicity against human PC3 cells assessed as reduction in cell viability after 48 hrs under normoxic conditions by MTT assay; assay type: functional, cell-based; settings: for IC50: PC-3, 48 h; outline: as §1
[29] = tested on: HT-29; assay: Cytotoxicity against human HT-29 cells assessed as cell viability at 200 uM after 48 hrs under hypoxic conditions by MTT assay (reference value: 100%); assay type: functional; settings: Homo sapiens, HT-29, 48 h; read-out: Activity; outline: as §1
[30] = tested on: HT-29; assay: Cytotoxicity against human HT-29 cells assessed as cell viability at 200 uM after 48 hrs under normoxic conditions by MTT assay (reference value: 100%); assay type: functional; settings: Homo sapiens, HT-29, 48 h; read-out: Activity; outline: as §1
[31] = target: Carbonic anhydrase 2 (Homo sapiens, UniProt P00918); assay: Inhibition of carbonic anhydrase 2 (unknown origin) preincubated for 15 mins by stopped flow CO2 hydration assay

Chain of Carbonic anhydrase 1 (P00915 whole entry): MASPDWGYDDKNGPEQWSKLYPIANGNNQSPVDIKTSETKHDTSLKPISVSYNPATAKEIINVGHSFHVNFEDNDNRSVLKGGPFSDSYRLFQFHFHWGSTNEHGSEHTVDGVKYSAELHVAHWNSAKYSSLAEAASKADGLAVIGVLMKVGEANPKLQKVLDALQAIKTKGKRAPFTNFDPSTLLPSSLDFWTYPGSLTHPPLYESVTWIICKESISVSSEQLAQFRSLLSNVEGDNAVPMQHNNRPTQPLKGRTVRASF

SMILES	Ki [2]	Ki [3]	viability at 100 µM [4]	viability at 100 µM [5]	viability at 100 µM [6]	viability at 200 µM [7]	Ratio Ki [8]	viability at 30 µM [9]	viability at 30 µM [10]	viability at 100 µM [11]	viability at 30 µM [12]	viability at 100 µM [13]	Activity [14]	IC50 [14]	Activity [15]	IC50 [15]	viability at 30 µM [16]	viability at 100 µM [17]	viability at 30 µM [18]	Activity [19]	also measured
NS(=O)(=O)c1cc(NC(=O)NCc2ccco2)c(O)c([N+](=O)[O-])c1	0.39 µM	0.53 µM																			Ki [1]: > 50 µM
NS(=O)(=O)c1cc(NC(=O)Nc2cc(C(F)(F)F)cc(C(F)(F)F)c2)c(O)c([N+](=O)[O-])c1	0.34 µM	0.46 µM	63.6%	20.1%	101%	19.6%	5	109%	98.6%	22.7%	102%	23.4%	Dose-dependent effect	63.2 µM	Dose-dependent effect	70.6 µM	118%	19.8%	100%	Dose-dependent effect	IC50 [19]: 133 µM; viability at 200 µM [20]: 20.2%; Activity [21]: Dose-dependent effect; IC50 [21]: 196 µM; Ratio [22]: 4; viability at 200 µM [23]: 45.8%; viability at 300 µM [24]: 25.6%; Activity [25]: Dose-dependent effect; IC50 [25]: 60.2 µM; viability at 200 µM [26]: 20.9%; viability at 30 µM [27]: 106%; Activity [28]: Dose-dependent effect; IC50 [28]: 68.6 µM
NS(=O)(=O)c1cc(NC(=O)NCCc2ccccc2)c(O)c([N+](=O)[O-])c1	0.11 µM	0.31 µM	57.3%	62.7%	107%	61.9%	28	85.2%	76.7%	85.8%	97.6%	68.5%	Dose-dependent effect	194 µM	Dose-dependent effect	> 200 µM	115%	79.8%	72%	Dose-dependent effect	viability at 200 µM [29]: 53.8%; IC50 [19]: > 200 µM; viability at 200 µM [30]: 80.7%; viability at 200 µM [20]: 48.2%; Activity [21]: Dose-dependent effect; IC50 [21]: > 200 µM; viability at 200 µM [23]: 85.1%; Activity [25]: Dose-dependent effect; IC50 [25]: > 200 µM; viability at 200 µM [26]: 63.5%; viability at 30 µM [27]: 108%; Activity [28]: Dose-dependent effect; IC50 [28]: > 200 µM
NS(=O)(=O)c1cc(NC(=O)Nc2ccc3c(c2)OCO3)c(O)c([N+](=O)[O-])c1	0.15 µM	0.25 µM	22.8%	77.5%	95%	70.2%	30	101%	28.3%	62.7%	71.5%	65.9%	Dose-dependent effect	> 200 µM	Dose-dependent effect	> 200 µM	80.1%	92.2%	105%	Dose-dependent effect	Ki [1]: > 50 µM; viability at 200 µM [29]: 24.6%; IC50 [19]: 79.5 µM; viability at 200 µM [30]: 60.4%; viability at 200 µM [20]: 67.5%; Activity [21]: Dose-dependent effect; IC50 [21]: > 200 µM; viability at 200 µM [23]: 103%; Activity [25]: Dose-dependent effect; IC50 [25]: > 200 µM; viability at 200 µM [26]: 61.6%; viability at 30 µM [27]: 105%; Activity [28]: Dose-dependent effect; IC50 [28]: > 200 µM
CC(=O)OC[C@@H]1O[C@@H](OC(C)=O)[C@@H](NC(=O)Nc2cc(S(N)(=O)=O)cc([N+](=O)[O-])c2O)[C@H](OC(C)=O)[C@H]1OC(C)=O	0.29 µM	0.79 µM	79.8%	85.2%	111%	70.6%		91.5%	95.6%	100%	111%	67.5%	Dose-dependent effect	> 200 µM	Dose-dependent effect	> 200 µM	59.6%	90.7%	99.5%	Dose-dependent effect	viability at 200 µM [29]: 84.8%; IC50 [19]: > 200 µM; viability at 200 µM [30]: 103%; viability at 200 µM [20]: 65.9%; Activity [21]: Dose-dependent effect; IC50 [21]: > 200 µM; viability at 200 µM [23]: 103%; Activity [25]: Dose-dependent effect; IC50 [25]: > 200 µM; viability at 200 µM [26]: 68.3%; viability at 30 µM [27]: 100%; Activity [28]: Dose-dependent effect; IC50 [28]: > 200 µM
NS(=O)(=O)c1cc(NC(=O)Nc2ccccc2)c(O)c([N+](=O)[O-])c1	0.94 µM	0.83 µM					3														Ki [1]: > 50 µM
NS(=O)(=O)c1cc(NC(=O)Nc2ccc(C(F)(F)F)cc2)c(O)c([N+](=O)[O-])c1	0.63 µM	0.95 µM																			Ki [31]: 0.2 µM
